Results reported in ChEMBL document CHEMBL5712897, “EZH2 inhibits autophagic cell death of aortic vascular smooth muscle cells to affect aortic dissection” (2018).
One block for each compound: values may come before it. The source made the active and inactive calls. No cut-off for these calls is given here.

Tests used:
MOVAS [1] = test: Cell cycle arrest in mouse MOVAS cells assessed as effect on G0/G1-phase cell population by flow cytometry; type: functional, cell-based
How it was run: (§1)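 MOVAS mouse aortic SMCs (about 2–5×10^6) harvested by trypsin, washed twice in PBS, fixed overnight at 4 °C in cold 70% ethanol, then stained 2 h in the dark with RNase A (0.3 mg) and propidium iodide (0.015 mg). Cell-cycle phase distribution read by flow cytometry. Data are mean ± SD, compared by two-tailed t-test.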

MOVAS [2] = test: Cell cycle arrest in mouse MOVAS cells assessed as effect on S-phase cell population by flow cytometry; type: functional, cell-based; how it was run: as §1
[3] = Induction of apoptosis in mouse MOVAS cells assessed as early apoptotic cells by flow cytometry; type: functional
How it was run: (§2)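 Trypsinized MOVAS cells stained with a PE Annexin V apoptosis detection kit and analysed by flow cytometry, which separated early and late apoptotic populations. Mean ± SD; two-tailed Student's t-test.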

MOVAS [4] = test: Cell cycle arrest in mouse MOVAS cells assessed as effect on G2/M-phase cell population by flow cytometry; type: functional, cell-based; how it was run: as §1
[5] = Induction of apoptosis in mouse MOVAS cells assessed as late apoptotic cells by flow cytometry; type: functional; how it was run: as §2
MOVAS [6] = test: Cell cycle arrest in mouse MOVAS cells assessed as effect on G2/M-phase cell population at 5 uM by flow cytometry; type: functional, cell-based; how it was run: as §1
[7] = molecular target: Histone-lysine N-methyltransferase EZH2 (Mus musculus) (UniProt Q61188); test: Inhibition of EZH2 in mouse MOVAS cells transfected with shATG5 assessed as reduction in cell count at 5 uM measured up to 48 hrs by cell counting method; type: cell-based
Sequence of Histone-lysine N-methyltransferase EZH2 (Mus musculus) (Q61188 whole entry): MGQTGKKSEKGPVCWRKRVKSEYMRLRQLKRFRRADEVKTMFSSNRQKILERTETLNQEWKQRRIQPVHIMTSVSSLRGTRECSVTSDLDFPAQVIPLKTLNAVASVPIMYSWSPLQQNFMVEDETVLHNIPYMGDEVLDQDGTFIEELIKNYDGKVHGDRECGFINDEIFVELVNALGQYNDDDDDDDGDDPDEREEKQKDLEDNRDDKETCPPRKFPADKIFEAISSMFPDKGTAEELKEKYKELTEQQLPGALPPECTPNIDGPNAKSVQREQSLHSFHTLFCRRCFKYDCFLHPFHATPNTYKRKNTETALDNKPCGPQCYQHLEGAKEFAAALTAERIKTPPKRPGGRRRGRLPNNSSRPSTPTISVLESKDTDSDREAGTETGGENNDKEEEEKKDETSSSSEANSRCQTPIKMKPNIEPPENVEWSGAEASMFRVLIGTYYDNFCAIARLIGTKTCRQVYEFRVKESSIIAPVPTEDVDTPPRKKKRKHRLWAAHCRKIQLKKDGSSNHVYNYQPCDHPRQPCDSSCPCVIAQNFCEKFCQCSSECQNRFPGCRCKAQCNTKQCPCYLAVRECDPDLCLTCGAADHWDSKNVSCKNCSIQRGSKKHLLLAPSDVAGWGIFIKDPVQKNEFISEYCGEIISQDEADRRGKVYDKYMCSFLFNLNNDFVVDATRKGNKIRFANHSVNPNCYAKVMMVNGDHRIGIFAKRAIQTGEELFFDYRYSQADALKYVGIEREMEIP
How it was run: (§3)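 MOVAS cells serum-starved 12 h in DMEM/high glucose, then 2×10^5 cells seeded in six-well plates in medium with 10% FBS. Trypsinized at 12, 24, 36 and 48 h and counted by a single blinded observer. Three replicate wells (n = 3); mean ± SD, two-tailed t-test.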

[8] = molecular target: Histone-lysine N-methyltransferase EZH2 (Mus musculus) (UniProt Q61188); test: Inhibition of EZH2 in mouse MOVAS cells assessed as increase in ERK1/2 phosphorylation at 5 uM measured after 6 hrs by Western blot analysis; type: cell-based
How it was run: (§4)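 Total protein from MOVAS cells extracted in RIPA buffer. 20 μg per lane resolved by SDS-PAGE and transferred to PVDF. Blocked in 5% non-fat milk, primary antibody overnight at 4 °C, then peroxidase-conjugated secondary and chemiluminescence imaging. Normalized to GAPDH or β-actin loading control. n = 4; mean ± SD versus DMSO, two-tailed t-test.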

[9] = molecular target: Histone-lysine N-methyltransferase EZH2 (Mus musculus) (UniProt Q61188); test: Inhibition of EZH2 in mouse MOVAS cells assessed as elevation of LC3-II expression at 5 uM in presence of chloroquine by Western blot analysis; type: cell-based; how it was run: as §4
[10] = molecular target: Histone-lysine N-methyltransferase EZH2 (Mus musculus) (UniProt Q61188); test: Inhibition of EZH2 in mouse MOVAS cells transfected with shATG7 assessed as reduction in cell count at 5 uM measured up to 48 hrs by cell counting method; type: cell-based; how it was run: as §3
[11] = molecular target: Histone-lysine N-methyltransferase EZH2 (Mus musculus) (UniProt Q61188); test: Inhibition of EZH2 in mouse MOVAS cells transfected with shATG7 assessed as reduction in cell count at 5 uM measured after 48 hrs by light microscopy; type: cell-based
How it was run: (§5)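 Mouse MOVAS VSMCs imaged by light microscopy after 48 h of the indicated treatments (scale bar 200 μm). Lentivirally modified cells were selected with puromycin 2 μg/ml after 48 h infection. Treatments were inhibitor 5 μM, DMSO vehicle, or PD98059 50 μM.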

[12] = molecular target: Histone-lysine N-methyltransferase EZH2 (Mus musculus) (UniProt Q61188); test: Inhibition of EZH2 in mouse MOVAS cells assessed as cell injury at 5 uM measured after 48 hrs by LDH release assay; type: cell-based
How it was run: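 Mouse MOVAS VSMCs exposed to inhibitor for 48 h. Cell injury quantified as percentage of injured cells from released LDH using a cytotoxicity LDH kit. n = 6; mean ± SD versus DMSO, two-tailed t-test.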

[13] = molecular target: Histone-lysine N-methyltransferase EZH2 (Mus musculus) (UniProt Q61188); test: Inhibition of EZH2 in mouse MOVAS cells assessed as reduction in H3K27me2 level at 5 uM measured after 24 hrs by Western blot analysis; type: cell-based; how it was run: as §4
[14] = molecular target: Histone-lysine N-methyltransferase EZH2 (Mus musculus) (UniProt Q61188); test: Inhibition of EZH2 in mouse MOVAS cells assessed as reduction in cell number at 5 uM measured at 24 hrs by cell counting method; type: cell-based; how it was run: as §3
[15] = molecular target: Histone-lysine N-methyltransferase EZH2 (Mus musculus) (UniProt Q61188); test: Inhibition of EZH2 in mouse MOVAS cells assessed as increase in LC3-II accumulation at 5 uM measured after 24 hrs in presence of MEK1 inhibitor PD98059 by Western blot analysis; type: cell-based; how it was run: as §4
[16] = molecular target: Histone-lysine N-methyltransferase EZH2 (Mus musculus) (UniProt Q61188); test: Inhibition of EZH2 in mouse MOVAS cells assessed as increase in ATG5 expression at 5 uM measured after 24 hrs by Western blot analysis; type: cell-based; how it was run: as §4
MOVAS [17] = test: Cell cycle arrest in mouse MOVAS cells assessed as effect on G0/G1-phase cell population at 5 uM by flow cytometry; type: functional, cell-based; how it was run: as §1
[18] = molecular target: Histone-lysine N-methyltransferase EZH2 (Mus musculus) (UniProt Q61188); test: Inhibition of EZH2 in mouse MOVAS cells assessed as effect on S6 phosphorylation at 5 uM measured after 24 hrs by Western blot analysis; type: cell-based; how it was run: as §4
[19] = molecular target: Histone-lysine N-methyltransferase EZH2 (Mus musculus) (UniProt Q61188); test: Inhibition of EZH2 in mouse MOVAS cells assessed as reduction in cell count at 5 uM measured after 48 hrs in presence of MEK1 inhibitor PD98059 by light microscopy; type: cell-based; how it was run: as §5
[20] = molecular target: Histone-lysine N-methyltransferase EZH2 (Mus musculus) (UniProt Q61188); test: Inhibition of EZH2 in mouse MOVAS cells assessed as appearance of double-membraned vacuole containing fragments of cytoplasmic component in presence of rapamycin by transmission electron microscopy; type: cell-based
How it was run: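 MOVAS cells treated with inhibitor or lentivirus, with rapamycin at 150 nM. Fixed in cold 2.5% glutaraldehyde for 30 min, then further fixed overnight at 4 °C, dehydrated in ethanol and acetone, and embedded in epoxy resin. 60-nm sections stained with uranyl acetate and lead citrate and imaged by TEM for double-membraned autophagic vacuoles.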

[21] = Induction of apoptosis in mouse MOVAS cells assessed as late apoptotic cells at 5 uM by flow cytometry; type: functional; how it was run: as §2
[22] = molecular target: Histone-lysine N-methyltransferase EZH2 (Mus musculus) (UniProt Q61188); test: Inhibition of EZH2 in mouse VSMC cells assessed as reduction in cell count at 5 uM for 24 hrs by light microscopic analysis; type: cell-based; conditions: MOVAS
[23] = molecular target: Histone-lysine N-methyltransferase EZH2 (Mus musculus) (UniProt Q61188); test: Inhibition of EZH2 in mouse MOVAS cells over-expressing AKT assessed as increase in LC3-II expression at 5 uM measured after 24 hrs by Western blot analysis; type: cell-based; how it was run: as §4
[24] = molecular target: Histone-lysine N-methyltransferase EZH2 (Mus musculus) (UniProt Q61188); test: Inhibition of EZH2 in mouse MOVAS cells assessed as reduction in cell count at 5 uM measured after 48 hrs in presence of MEK1 inhibitor PD98059 by cell counting method; type: cell-based; how it was run: as §3
[25] = molecular target: Histone-lysine N-methyltransferase EZH2 (Mus musculus) (UniProt Q61188); test: Inhibition of EZH2 in mouse MOVAS cells assessed as effect on AMPKalpha phosphorylation at 5 uM measured after 24 hrs by Western blot analysis; type: cell-based; how it was run: as §4
[26] = molecular target: Histone-lysine N-methyltransferase EZH2 (Mus musculus) (UniProt Q61188); test: Inhibition of EZH2 in mouse MOVAS cells assessed as increase in ERK1/2 phosphorylation at 5 uM measured after 6 hrs in presence of MEK1 inhibitor PD98059 by Western blot analysis; type: cell-based; how it was run: as §4
[27] = molecular target: Histone-lysine N-methyltransferase EZH2 (Mus musculus) (UniProt Q61188); test: Inhibition of EZH2 in mouse MOVAS cells assessed as effect on mTOR phosphorylation at 5 uM measured after 24 hrs by Western blot analysis; type: cell-based; how it was run: as §4
[28] = molecular target: Histone-lysine N-methyltransferase EZH2 (Mus musculus) (UniProt Q61188); test: Inhibition of EZH2 in mouse MOVAS cells transfected with shATG5 assessed as increase in LC3-II expression at 5 uM by Western blot analysis; type: cell-based; how it was run: as §4
MOVAS [29] = test: Cell cycle arrest in mouse MOVAS cells assessed as effect on S-phase cell population at 5 uM by flow cytometry; type: functional, cell-based; how it was run: as §1
[30] = molecular target: Histone-lysine N-methyltransferase EZH2 (Mus musculus) (UniProt Q61188); test: Inhibition of EZH2 in mouse MOVAS cells assessed as increase in ATG7 expression at 5 uM measured after 24 hrs by Western blot analysis; type: cell-based; how it was run: as §4
[31] = molecular target: Histone-lysine N-methyltransferase EZH2 (Mus musculus) (UniProt Q61188); test: Inhibition of EZH2 in mouse MOVAS cells assessed as elevation of LC3-II expression at 5 uM in presence of chloroquine and rapamycin by Western blot analysis; type: cell-based; how it was run: as §4
[32] = molecular target: Histone-lysine N-methyltransferase EZH2 (Mus musculus) (UniProt Q61188); test: Inhibition of EZH2 in mouse MOVAS cells over-expressing AKT assessed as reduction in cell count at 5 uM by cell counting method; type: cell-based; how it was run: as §3
[33] = molecular target: Histone-lysine N-methyltransferase EZH2 (Mus musculus) (UniProt Q61188); test: Inhibition of EZH2 in mouse MOVAS cells assessed as reduction in AKT phosphorylation at 5 uM measured after 24 hrs by Western blot analysis; type: cell-based; how it was run: as §4
[34] = molecular target: Histone-lysine N-methyltransferase EZH2 (Mus musculus) (UniProt Q61188); test: Inhibition of EZH2 in mouse MOVAS cells over-expressing AKT assessed as reduction in cell count at 5 uM by light microscopy; type: cell-based; how it was run: as §5
[35] = molecular target: Histone-lysine N-methyltransferase EZH2 (Mus musculus) (UniProt Q61188); test: Inhibition of EZH2 in mouse MOVAS cells over-expressing AKT assessed as reduction in H3K27me3 level at 5 uM measured after 24 hrs by Western blot analysis; type: cell-based; how it was run: as §4
[36] = molecular target: Histone-lysine N-methyltransferase EZH2 (Mus musculus) (UniProt Q61188); test: Inhibition of EZH2 in mouse MOVAS cells transfected with shATG7 assessed as increase in LC3-II expression at 5 uM by Western blot analysis; type: cell-based; how it was run: as §4
[37] = molecular target: Histone-lysine N-methyltransferase EZH2 (Mus musculus) (UniProt Q61188); test: Inhibition of EZH2 in mouse MOVAS cells over-expressing AKT assessed as reduction in H3K27me2 level at 5 uM measured after 24 hrs by Western blot analysis; type: cell-based; how it was run: as §4
[38] = molecular target: Histone-lysine N-methyltransferase EZH2 (Mus musculus) (UniProt Q61188); test: Inhibition of EZH2 in mouse MOVAS cells assessed as reduction in H3K27me3 level at 5 uM measured after 24 hrs by Western blot analysis; type: cell-based; how it was run: as §4
[39] = molecular target: Histone-lysine N-methyltransferase EZH2 (Mus musculus) (UniProt Q61188); test: Inhibition of EZH2 in mouse MOVAS cells assessed as elevation of LC3-II expression at 5 uM by Western blot analysis; type: cell-based; how it was run: as §4
[40] = Induction of apoptosis in mouse MOVAS cells assessed as early apoptotic cells at 5 uM by flow cytometry; type: functional; how it was run: as §2
[41] = molecular target: Histone-lysine N-methyltransferase EZH2 (Mus musculus) (UniProt Q61188); test: Inhibition of EZH2 in mouse MOVAS cells transfected with shATG5 assessed as reduction in cell count at 5 uM measured after 48 hrs by light microscopy; type: cell-based; how it was run: as §5

Structure (SMILES): C[S+](C)[O-] [DIMETHYL SULFOXIDE]
Activity (MOVAS [1]): inactive | Activity (MOVAS [2]): inactive | Activity [3]: 9.76% | Activity (MOVAS [4]): inactive | Activity [5]: 5.96%

inhibition [7]: inactive | inhibition [8]: Active | inhibition [9]: Active | inhibition [10]: inactive | inhibition [11]: inactive | inhibition [13]: Active | inhibition [14]: Active | inhibition [15]: inactive | inhibition [16]: Active | inhibition [18]: inactive | inhibition [19]: inactive | inhibition [20]: Active | inhibition [22]: Active | inhibition [23]: Active | inhibition [24]: inactive | inhibition [25]: inactive | inhibition [26]: inactive | inhibition [27]: inactive | inhibition [28]: inactive | inhibition [30]: Active | inhibition [31]: Active | inhibition [32]: Active | inhibition [33]: Active | inhibition [34]: Active | inhibition [35]: Active | inhibition [36]: inactive | inhibition [37]: Active | inhibition [38]: Active | inhibition [39]: Active | inhibition [41]: inactive
Structure (SMILES): CCCc1cc(C)[nH]c(=O)c1CNC(=O)c1cc(-c2ccc(N3CCN(C(C)C)CC3)nc2)cc2c1cnn2C(C)C
Activity (MOVAS [6]): inactive | inhibition [12]: Active | Activity (MOVAS [17]): inactive | Activity [21]: 6.11% | Activity (MOVAS [29]): inactive | Activity [40]: 8.67%
